{"source": "paper PMC4165341", "about": "(ACS nano, 2011)", "key": {"[1]": {"target": "T1, mOR256-17, His-tagged, nanotube device (Mus musculus, UniProt P23275)", "T1 sequence (P23275 1-312)": "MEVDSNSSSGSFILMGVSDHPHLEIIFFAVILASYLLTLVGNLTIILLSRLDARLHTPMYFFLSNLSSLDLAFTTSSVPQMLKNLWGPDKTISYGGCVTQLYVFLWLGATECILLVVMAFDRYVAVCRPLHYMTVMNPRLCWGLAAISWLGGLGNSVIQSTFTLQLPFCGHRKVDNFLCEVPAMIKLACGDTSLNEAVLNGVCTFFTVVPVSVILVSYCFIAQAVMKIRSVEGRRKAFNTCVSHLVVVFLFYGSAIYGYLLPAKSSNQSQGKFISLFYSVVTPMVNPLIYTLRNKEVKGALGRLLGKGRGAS", "assay": "carbon nanotube transistor current change", "format": "binding", "conditions": "odorant vapor in N2, 50% RH, concentration not given"}, "[2]": {"target": "T2, mOR174-9 (mOR-EG), His-tagged, nanotube device (Mus musculus, UniProt Q920P2)", "T2 sequence (Q920P2 1-313)": "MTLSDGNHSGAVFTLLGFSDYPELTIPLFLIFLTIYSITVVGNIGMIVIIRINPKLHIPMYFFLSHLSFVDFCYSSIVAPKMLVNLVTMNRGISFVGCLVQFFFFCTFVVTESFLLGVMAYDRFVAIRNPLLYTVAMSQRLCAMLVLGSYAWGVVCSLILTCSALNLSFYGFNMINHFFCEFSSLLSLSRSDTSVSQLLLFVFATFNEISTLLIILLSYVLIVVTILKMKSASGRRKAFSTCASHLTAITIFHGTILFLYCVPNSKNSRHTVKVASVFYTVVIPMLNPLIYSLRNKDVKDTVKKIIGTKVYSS", "assay": "carbon nanotube transistor current change", "format": "binding", "conditions": "digitonin micelle device; eugenol vapor in N2, 50% RH (2 ppm in Figure 2)", "how_it_was_run": "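Receptor solubilised from crude plasma membranes in 6.76 mM digitonin, captured on Ni-magnetic beads (1 h, 4 °C), eluted in 4.88 mM digitonin/acetate pH 4.0, readjusted to pH 8.0, used immediately. Back-gated nanotube transistors (on/off >1000) treated with 11.3 mM NTA-NH2 (2 h), then 11.3 mM NiCl2; receptor deposited 30 min, room temperature. Current recorded under computer-controlled humidity, temperature and vapor flow.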"}}}
{"smiles": "C=CCc1ccc(O)c(OC)c1", "note": "[eugenol]", "values": [{"measurement": "mOR 256-17 / nanodisc nanotube", "setting": "[1]", "value": "+33.6±8.3%"}, {"measurement": "mOR 174-9 / micelle nanotube", "setting": "[2]", "value": "+20.9±4.6%"}]}
